M1 PAM parental: nonselective activator or artifact in parental CHO-K1 calcium assay. 360,000 tested, 0.02% active. ATP EC20, Fluo-8 calcium fluorescence; 0% at ATP EC20, 100% at ATP max. activation, % at 3 µM;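 active = activation above the run cutoff, the mean activation of all test compounds plus 3 SD, cut at about 40% in these data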;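 note: peak over basal fluorescence ratio in a 140 s read after ATP addition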
OX1R antag-1: OX1R (human) antagonism; inhibition, % at 6.6 µM; AID 485270; 330,000 tested, 1.8% active; OX1R-expressing cells, FRET antagonist read-out; in the data active = inhibition mostly above about 38%, no sharp cut-off; inactive = mostly below about 40%
Target sequence (O43613 whole entry, looked up): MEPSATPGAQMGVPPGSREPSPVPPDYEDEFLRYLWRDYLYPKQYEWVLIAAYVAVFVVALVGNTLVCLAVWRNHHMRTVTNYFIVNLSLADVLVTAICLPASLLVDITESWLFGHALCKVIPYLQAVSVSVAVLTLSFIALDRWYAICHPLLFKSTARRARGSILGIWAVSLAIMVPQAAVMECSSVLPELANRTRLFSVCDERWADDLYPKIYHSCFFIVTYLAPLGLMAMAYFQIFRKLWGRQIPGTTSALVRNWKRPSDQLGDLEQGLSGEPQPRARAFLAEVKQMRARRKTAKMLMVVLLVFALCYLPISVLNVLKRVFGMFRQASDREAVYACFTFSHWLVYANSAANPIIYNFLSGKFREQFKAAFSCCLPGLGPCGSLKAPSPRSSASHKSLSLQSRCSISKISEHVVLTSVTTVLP
OX1R antag-2: antagonists of human orexin 1 receptor | O43613 | AID 434989 | 330,000 tested, 0.43% active | CHO/OX1R cells, Fluo-8 calcium fluorescence, orexin A | inhibition, % at 5 µM;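 active = inhibition above its plate's threshold, mean inhibition of all tested compounds on the plate plus 3 SD, cut at about 37% in these data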
CHO parental Ca: counter-screen for OX1R antagonists: effect in parental CHO cells; parental CHO-K1, ATP-induced calcium, Fluo-8 fluorescence; inhibition, % at 5.6 µM; 330,000 tested, 0.63% active; AID 463079;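 active = inhibition above that plate's mean sample inhibition plus 3 SD, cut at about 26% in these data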
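Assay system: untransfected parental CHO cell line. Also added: ATP agonist challenge. Dosing: one dose, 5.6 µM nominal. Measured by: Fluo-8 fluorescence. Read-out: % inhibition. Benchmarks: ATP wells versus no-ATP DMSO wells. Repeats: no replicates.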
M1 ag parental: counter-screen for M1 agonists: effect in parental CHO-K1 cells; 360,000 tested, 0.48% active; Fluo-8 calcium fluorescence; scaled to maximal ATP response, vehicle zero; activation, % at 3 µM; in the data active = activation above about 15%;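 note: untransfected CHO-K1 host cells lacking M1 receptor as counterscreen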
CHO-K1 Ca antag: nonselective inhibitor or artifact in parental CHO-K1 cells. ATP-induced calcium, Fluo-8 fluorescence. AID 602250. 360,000 tested, 0.6% active. inhibition, % at 3 µM;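 active = inhibition above a per-plate cutoff, the plate's mean sample inhibition plus 3 SD, cut at about 24% in these data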
Of the large screens only hits and unclear results are named; the others gave an inactive call. An excerpt weighted towards active compounds, which were near 2.9% of everything screened.

C=CC(COCc1ccccc1)N(C(=O)OC(C)(C)C)S(=O)(=O)c1ccccc1Br (stereo not drawn)	none
CCCCCOC(=O)C1=C(C)NC(=O)NC1c1ccc(OC)cc1 (stereo not drawn)	none
CCOc1ccc(-c2noc(-c3csc([C@@H]4C[C@H](O)[C@@H](CO)O4)n3)n2)cc1	none (no result: OX1R antag-1, OX1R antag-2, CHO parental Ca)
Cc1ccccc1CSc1nnc(-c2cccs2)n1Cc1ccco1	OX1R antag-1 69
CNc1nc(N/N=C/c2cc3c(cc2[N+](=O)[O-])OCO3)nc(Nc2ccccc2)n1	OX1R antag-1 43.6
COc1ccc(OC)c(COC(=O)c2cc([N+](=O)[O-])ccc2N2CCOCC2)c1	OX1R antag-1 32
CCc1noc(C)c1C(=O)N1CCN(S(=O)(=O)c2ccc(Br)cc2Cl)CC1	none
COc1ccc(OC(C)C(=O)N2CCc3ccccc3C2)cc1 (stereo not drawn)	CHO-K1 Ca antag 25.3
CCC(C)c1ccc(NC(=S)NCCn2cc(Br)cn2)cc1 (stereo not drawn)	none
O=C1Nc2ccc(Br)cc2/C1=C/C1CC=CCC1 (stereo not drawn)	CHO parental Ca 32.7
COc1cc(NC(=O)C/C(C)=N/NC(=O)C(=O)NCCO)c(OC)cc1Cl	CHO-K1 Ca antag 55
COc1ccc(CNC(=O)Nc2nnc([C@@H]3C[C@H](O)[C@@H](CO)O3)s2)cc1	none (no result: OX1R antag-1, OX1R antag-2, CHO parental Ca)
COCCNC(=O)CN1C(=O)CSc2cc(S(=O)(=O)N3CCCCCC3)ccc21	CHO-K1 Ca antag 35
COCCC(=O)N1CCC(Oc2ccc(C(=O)NCCC3=CCCCC3)cc2)CC1	none
CN(C)c1ccsc1C(=O)NNS(=O)(=O)c1ccc(Cl)cc1	none
CCCc1nnc(NC(=O)CCC(=O)N2CCN(Cc3ccc(Cl)cc3)CC2)s1	none
O=C(O)c1cccc(NC(=O)c2ccc3c(c2)C(=O)N(CC2CCCO2)C3=O)c1 (stereo not drawn)	OX1R antag-1 56
CCCNC(=S)N1CCN(c2nc(-c3ccc(C)cc3)cs2)CC1	CHO parental Ca 53
COc1cc(/C=C2\C(=O)N(c3ccccc3)N=C2C)ccc1Oc1ccc([N+](=O)[O-])cc1[N+](=O)[O-]	none
CN(C)c1ccc(/C=N/N(CCO)C2=NS(=O)(=O)c3ccccc32)cc1	OX1R antag-2 47.5, CHO parental Ca 52.6
CCOC(=O)[C@]12CCC=C1N(Cc1ccc3c(c1)OCO3)C(=O)[C@H](CC(=O)NCC1CCCCC1)C2	none (no result: OX1R antag-1, OX1R antag-2, CHO parental Ca)
CC(=O)c1c(C)[nH]c(C(=O)COc2cc(C)ccc2C(C)C)c1C	OX1R antag-1 84, OX1R antag-2 62, CHO parental Ca 74
CCN(C)C1CN(Cc2cn(Cc3ccc(F)cc3)nn2)S(=O)(=O)C1 (stereo not drawn)	none (no result: OX1R antag-1, OX1R antag-2, CHO parental Ca)
COc1ccc(OCCOC(=O)CNC(=O)c2ccc(F)cc2)cc1	none (no result: OX1R antag-1, OX1R antag-2, CHO parental Ca)
Brc1ccccc1OCCCCn1cnc2ccccc21	OX1R antag-1 35, CHO parental Ca 66
Cc1c(C(=O)c2ccc(N(C)C)cc2)c2ccccn2c1CCC#N	CHO-K1 Ca antag 25
c1ccc(Nc2ccc3c4c(cccc24)CC3)cc1	M1 ag parental 40, CHO-K1 Ca antag 40
O=C1N[C@@H](c2ccccc2)COC(=O)[C@H](Cc2ccc(F)cc2)C/C=C\C[C@H]1CC(=O)N(CCO)Cc1ccccc1	none (no result: OX1R antag-1, OX1R antag-2, CHO parental Ca)
C[C@@H]1CN([C@H](C)CO)C(=O)CCCn2cc(nn2)CO[C@H]1CN(C)S(=O)(=O)c1ccccc1F	none (no result: OX1R antag-1, OX1R antag-2, CHO parental Ca)
Nc1nnc(CC(=O)N/N=C/c2ccc([N+](=O)[O-])cc2)s1	OX1R antag-1 75
CCN(C(=O)CC(C)C)c1nnc(Cn2nnc3ccccc32)s1	none
CC1=C(C(=O)N2CCCCCC2)CC(CC(=O)NC2CCCCC2)C(=O)N1Cc1ccc(F)cc1 (stereo not drawn)	none (no result: OX1R antag-1, OX1R antag-2, CHO parental Ca)
C=CCN(c1ccccc1)S(=O)(=O)c1ccc(Cl)c(C(=O)OCC(=O)c2[nH]c(C)c(C(C)=O)c2C)c1	CHO-K1 Ca antag 29
N#CC(C#N)=C(Nc1ccc(F)cc1)SCc1cccc(F)c1	OX1R antag-1 70.9
O=C1NC(=Nc2ccc3ccccc3c2)S/C1=C/c1ccco1	OX1R antag-1 42
O=C(ONC1=NCCCCC1)c1ccc([N+](=O)[O-])cc1	OX1R antag-1 50
CN(C)c1nc2ccccc2n(C)c1=O	CHO-K1 Ca antag 24
COCC(=O)Nc1ccc2c(c1)[C@@H]1C[C@H](CC(=O)OC)O[C@@H](CO)[C@@H]1O2	CHO-K1 Ca antag 24 (no result: OX1R antag-1, OX1R antag-2, CHO parental Ca)
COc1ccc(C(CCNCc2ccc(OC(C)C)cc2)c2ccccc2OC)cc1 (stereo not drawn)	M1 ag parental 18
O=C(CCNS(=O)(=O)c1ccc(Br)s1)NCc1ccc(F)cc1	CHO-K1 Ca antag 29.4
COc1cc2c(cc1OC)C(C)N(S(=O)(=O)c1ccc(Cl)nc1)CC2 (stereo not drawn)	none
COc1ccc(CNC(=O)[C@@H]2CC=C[C@@H]3CCN(Cc4ccc(Cl)c(Cl)c4)C(=O)[C@@H]32)cc1	none
CC1CCC2C(C1)OS(=O)(=O)NC2(C)C (stereo not drawn)	none (no result: M1 PAM parental, M1 ag parental, CHO-K1 Ca antag)
COc1ccc(Cl)cc1NC(=O)CN(C)C(=O)c1sc2ccccc2c1Cl	none
CSc1nnc2c(n1)OC(c1ccc(C(=O)O)cc1)N(C(C)=O)c1ccccc1-2 (stereo not drawn)	OX1R antag-1 49.6
O=C(NCC(=O)N1CCN(Cc2ccccc2)CC1)c1cc(Cl)cc([N+](=O)[O-])c1	OX1R antag-1 34.5
CC(C)(C)NS(=O)(=O)c1ccc(CCC(=O)Nc2cc(Cl)ccc2Oc2ccccc2)cc1	OX1R antag-1 81.1, OX1R antag-2 65.1, CHO parental Ca 43.5
O=C(c1ccc(Cl)cc1)N1CCN(c2cc(=O)[nH]nc2-c2ccccc2)CC1	CHO-K1 Ca antag 28.1
COc1cccc(-c2nc(CS(=O)(=O)CC(=O)Nc3ccccc3C)c(C)o2)c1	none
Nn1cnnc1N/N=C/c1ccc(Cl)cc1Cl	none (no result: OX1R antag-1, OX1R antag-2, CHO parental Ca)
CCN1C(=O)c2cccc3c(Cl)ccc(c23)C1=O	none
N#Cc1ccc(NC(=O)CNc2cc(S(=O)(=O)N3CCOCC3)ccc2NCC2CCCO2)cc1 (stereo not drawn)	CHO parental Ca 39
CC1(C(=O)NCc2ccccn2)CCN1C(=O)Cc1ccc(Cl)cc1Cl (stereo not drawn)	none (no result: OX1R antag-1, OX1R antag-2, CHO parental Ca)
O=C(/C=C/NNC(=O)c1ccccc1)c1ccc([N+](=O)[O-])cc1	none
O=C(CN1CCN(Cc2ccccc2Cl)CC1)N/N=C/C=C/c1ccccc1[N+](=O)[O-]	CHO-K1 Ca antag 27
O=[N+]([O-])c1ccc(NCCNCCOc2nonc2-c2ccccc2)c([N+](=O)[O-])c1	OX1R antag-1 43.3
CCN1C[C@@H]2[C@@H]3C(=O)N(C)C(=O)[C@@H]3[C@](Cc3ccccc3)(C(=O)OC)N2C1=NC1CCCCC1	none
COc1ccccc1CNC(=O)COC(=O)/C=C/c1ccc2c(c1)OCO2	none
CC(OC(=O)c1ccc(NS(=O)(=O)c2ccc3[nH]c(=O)[nH]c3c2)cc1)C(N)=O (stereo not drawn)	none
CCOc1ccc(CCNC(=O)COC(=O)c2cccc(S(=O)(=O)N(C)C)c2)cc1OCC	CHO-K1 Ca antag 44.4 (no result: OX1R antag-1, OX1R antag-2, CHO parental Ca)
CCN(C(=O)CSc1nnc(-c2c[nH]c3ccccc23)n1C1CC1)C1CCS(=O)(=O)C1 (stereo not drawn)	none
CCOC(=O)C1=C(Cc2ccc(OC)cc2)C(=O)c2ccccc2C1=O	M1 ag parental 15, CHO-K1 Ca antag 25 (no result: OX1R antag-1, OX1R antag-2, CHO parental Ca)
O=C(Nc1nnc(SCc2ccccc2F)s1)C1=COCCO1	M1 ag parental 17
COc1ccc(N2CCN(C(=O)C3CC(=O)N(c4ccc(C)cc4)C3)CC2)cc1 (stereo not drawn)	none
Cc1cc(C)n(-c2nc(-c3ccccc3)cs2)n1	none
COc1cccc(NC(=O)Nc2ccc(C(C)(C)C)cc2)c1	M1 ag parental 19.2, CHO-K1 Ca antag 45.5 (no result: OX1R antag-1, OX1R antag-2, CHO parental Ca)

Assay outcomes as filed in PubChem BioAssay.
